ChEMBL document CHEMBL1121490, “10-Piperazinyl-4H-theino[3,2-b][1,5]- and -[3,4-b][1,5]benzodiazepines as potential neuroleptics” (J Med Chem, 1980)

Experiments:
Mus musculus [1] = experiment: Hypothermia in mice after perorla administration; assay type: functional
Procedure, shortened: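 Groups of three CFW mice were dosed orally. Rectal temperature was taken 15 min, 2.5 h and 5 h after dosing. Mean changes from each group's mean initial temperature were summed as a "temperature index". ED_min is the minimum dose (mg/kg) giving an index at least 5 lower than the control group.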

[2] = (§1) Lethal dose in mice after perorla administration; assay type: toxicity, organism-based; settings: mouse, in vivo, po
Procedure, shortened: (§2)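 CFW albino mice (19–21 g), groups of three, given oral doses up to 800 mg/kg as solution or suspension. Mortality and gross behavioural changes observed over 48 h; LD50 approximated from the outcome.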

Rattus norvegicus [3] = experiment: Compound was evaluated for its ability to block conditioned avoidance response (CAR) in rats; Dose administered perorally is 50 mg/kg; no significant block 0-25%; assay type: functional; settings: route oral
Rattus norvegicus [4] = experiment: compound was evaluated for its ability to produce catalepsy activity in rats; Dose administered perorally is 50 mg/kg; assay type: functional; settings: route oral
Procedure, shortened: (§3)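 Groups of eight Lilly Wistar rats (180–190 g) were dosed orally and checked at 0.5, 1, 1.5, 2, 3, 4 and 5 h. Front paws were placed on a 1.5-cm rod 7 cm above the table, and posture was timed up to 20 min. Release within 10 s counted as noncataleptic. Each rat was scored 0–5 by hold time. Maximum scores per animal were summed, giving a group maximum of 40.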

Rattus norvegicus [5] = experiment: Compound was evaluated for its ability to block conditioned avoidance response (CAR) in rats; Dose administered perorally is 25 mg/kg; 51-75% block; assay type: functional; settings: route oral
Rattus norvegicus [6] = experiment: compound was evaluated for its ability to produce catalepsy activity in rats; Dose administered perorally is 25 mg/kg; assay type: functional; settings: route oral; procedure, shortened: as §3
Rattus norvegicus [7] = experiment: Compound was evaluated for its ability to block conditioned avoidance response (CAR) in rats; Dose administered perorally is 20 mg/kg; 51-75% block; assay type: functional; settings: route oral
Procedure, shortened: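 Lilly Wistar rats (120–130 g) trained in a shuttle box to cross on a 5-s buzzer; failure to respond within 1 s of its end gave a mild shock. Only high responders used. Groups of five dosed orally 1 h 50 min before test; 10-min habituation, then 20-min session. Blockade = shocks received as % of stimuli presented.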

Rattus norvegicus [8] = experiment: compound was evaluated for its ability to produce catalepsy activity in rats; Dose administered perorally is 20 mg/kg; assay type: functional; settings: route oral; procedure, shortened: as §3
Rattus norvegicus [9] = experiment: Compound was evaluated for its ability to block conditioned avoidance response (CAR) in rats; Dose administered perorally is 50 mg/kg; 26-30% block; assay type: functional; settings: route oral
Rattus norvegicus [10] = experiment: Compound was evaluated for its ability to block conditioned avoidance response (CAR) in rats; Dose administered perorally is 10 mg/kg; no significant block 0-25%; assay type: functional; settings: route oral
Rattus norvegicus [11] = experiment: Compound was evaluated for its ability to block conditioned avoidance response (CAR) in rats; Dose administered perorally is 50 mg/kg; 31-50% block; assay type: functional; settings: route oral
Rattus norvegicus [12] = experiment: Compound was evaluated for its ability to block conditioned avoidance response (CAR) in rats; Dose administered perorally is 10 mg/kg; 51-75% block; assay type: functional; settings: route oral
Rattus norvegicus [13] = species: Rattus norvegicus; experiment: compound was evaluated for its ability to produce catalepsy activity in rats; assay type: functional; procedure, shortened: as §3
Rattus norvegicus [14] = experiment: Compound was evaluated for its ability to block conditioned avoidance response (CAR) in rats; Dose administered perorally is 25 mg/kg; 31-50% block; assay type: functional; settings: route oral
Rattus norvegicus [15] = experiment: Compound was evaluated for its ability to block conditioned avoidance response (CAR) in rats; Dose administered perorally is 50 mg/kg; 51-75% block; assay type: functional; settings: route oral
Rattus norvegicus [16] = experiment: Compound was evaluated for its ability to block conditioned avoidance response (CAR) in rats; Dose administered perorally is 20 mg/kg; 26-30% block; assay type: functional; settings: route oral
Rattus norvegicus [17] = experiment: Compound was evaluated for its ability to block conditioned avoidance response (CAR) in rats; Dose administered perorally is 50 mg/kg; 76-99% block; assay type: functional; settings: route oral
Mus musculus [18] = experiment: as §1; assay type: toxicity, organism-based; settings: in vivo, po; procedure, shortened: as §2
Rattus norvegicus [19] = experiment: Compound was evaluated for its ability to block conditioned avoidance response (CAR) in rats; Dose administered perorally is 25 mg/kg; 76-99% block; assay type: functional; settings: route oral
Rattus norvegicus [20] = experiment: Compound was evaluated for its ability to block conditioned avoidance response (CAR) in rats; Dose administered perorally is 10; 51-75% block; assay type: functional
Rattus norvegicus [21] = experiment: Compound was evaluated for its ability to block conditioned avoidance response (CAR) in rats; Dose administered perorally is 12.5 mg/kg; 51-75% block; assay type: functional; settings: route oral
Rattus norvegicus [22] = experiment: Compound was evaluated for its ability to block conditioned avoidance response (CAR) in rats; Dose administered perorally is 2.5 mg/kg; 31-50% block; assay type: functional; settings: route oral
Rattus norvegicus [23] = experiment: compound was evaluated for its ability to produce catalepsy activity in rats; Dose administered perorally is 2.5 mg/kg; assay type: functional; settings: route oral; procedure, shortened: as §3
Rattus norvegicus [24] = experiment: Compound was evaluated for its ability to block conditioned avoidance response (CAR) in rats; Dose administered perorally is 40 mg/kg; 51-75% block; assay type: functional; settings: route oral
Rattus norvegicus [25] = experiment: Compound was evaluated for its ability to block conditioned avoidance response (CAR) in rats; Dose administered perorally is 25 mg/kg;n o significant block 0-25%; assay type: functional; settings: route oral
Rattus norvegicus [26] = experiment: Compound was evaluated for its ability to produce catalepsy activity in rats; Dose administered perorally is 50 mg/kg; no significant effect (group score 0-3); assay type: functional; settings: route oral; procedure, shortened: as §3
Rattus norvegicus [27] = experiment: Compound was evaluated for its ability to block conditioned avoidance response (CAR) in rats; Dose administered perorally is 5 mg/kg; no significant block 0-25%; assay type: functional; settings: route oral
Rattus norvegicus [28] = species: Rattus norvegicus; experiment: compound was evaluated for its ability to produce catalepsy activity in rats.; assay type: functional
Procedure, shortened: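 Groups of eight Lilly Wistar rats (180–190 g) dosed orally, front paws placed on 1.5-cm rod 7 cm above table at 0.5, 1, 1.5, 2, 3, 4, 5 h. Time held recorded up to 20 min, scored 0–5 (<10 s = 0 up to >20 min = 5). Maximum score per animal summed; group maximum 40.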

Rattus norvegicus [29] = experiment: compound was evaluated for its ability to produce catalepsy activity in rats; Dose administered perorally is 100 mg/kg; assay type: functional; settings: route oral; procedure, shortened: as §3
Rattus norvegicus [30] = experiment: Compound was evaluated for its ability to block conditioned avoidance response (CAR) in rats; Dose administered perorally is 40 mg/kg; no significant block 0-25%; assay type: functional; settings: route oral
Rattus norvegicus [31] = experiment: Compound was evaluated for its ability to block conditioned avoidance response (CAR) in rats; Dose administered perorally is 1.25 mg/kg; 51-75% block; assay type: functional; settings: route oral

SMILES | EDmin (Mus musculus [1]) [mg/kg] | LD50 [2] [mg/kg] | other results
Clc1cc2c(cc1Cl)Nc1cscc1C(N1CCNCC1)=N2 | 200 | > 800 | Activity (Rattus norvegicus [3]): 0; Activity (Rattus norvegicus [4]): 0
CN1CCN(C2=Nc3ccccc3Nc3ccsc32)CC1 | 25 | 100 | Activity (Rattus norvegicus [5]): 3; Activity (Rattus norvegicus [6]): 2
CN1CCN(C2=Nc3cc(F)ccc3Nc3ccsc32)CC1 | 12.5 | > 25 | Activity (Rattus norvegicus [7]): 3; Activity (Rattus norvegicus [8]): 2
OCCN1CCN(CC/C=C2\c3ccccc3Sc3ccc(C(F)(F)F)cc32)CC1 [E-FLUPENTIXOL] | >400 | > 400 | Activity (Rattus norvegicus [9]): 1; Activity (Rattus norvegicus [4]): 0
Cc1cc2c(s1)C(N1CCN(C)CC1)=Nc1cc(F)ccc1N2 | 12.5 | 150 | Activity (Rattus norvegicus [10]): 0
CCOC(=O)N1CCN(C2=Nc3cc(F)ccc3Nc3ccsc32)CC1 | >800 | > 800 | Activity (Rattus norvegicus [9]): 1
CN1CCN(C2=Nc3ccccc3N(C)c3cscc32)CC1 | 25 | 150 | Activity (Rattus norvegicus [11]): 2; Activity (Rattus norvegicus [4]): 0
c1ccc(CN2CCN(C3=Nc4ccccc4Nc4ccsc43)CC2)cc1 | 200 | > 400 | Activity (Rattus norvegicus [3]): 0
COc1ccc2c(c1)N=C(N1CCN(C)CC1)c1cscc1N2 | 50 | 200 | Activity (Rattus norvegicus [9]): 1; Activity (Rattus norvegicus [4]): 1
c1ccc2c(c1)N=C(N1CCNCC1)c1cscc1N2 | 50 | > 400 | Activity (Rattus norvegicus [3]): 0; Activity (Rattus norvegicus [4]): 1
Clc1ccc2c(c1)N=C(N1CCNCC1)c1cscc1N2 | 25 | > 400 | Activity (Rattus norvegicus [3]): 0; Activity (Rattus norvegicus [4]): 0
CN(C)CCCN1c2ccccc2Sc2ccc(Cl)cc21 [CHLORPROMAZINE] | 6.25 | – | Activity (Rattus norvegicus [12]): 3; Activity (Rattus norvegicus [13]): 1
CSc1ccc2c(c1)N=C(N1CCN(C)CC1)c1cscc1N2 | 25 | 400 | Activity (Rattus norvegicus [14]): 2
CSc1ccc2c(c1)N(CCC1CCCCN1C)c1ccccc1S2 (configuration not stated) [THIORIDAZINE] | 25 | – | Activity (Rattus norvegicus [15]): 3; Activity (Rattus norvegicus [6]): 1
CN1CCN(C2=Nc3cc(F)ccc3Nc3cscc32)CC1 | 6.25 | 100 | Activity (Rattus norvegicus [16]): 1; Activity (Rattus norvegicus [8]): 1
CN1CCN(C2=Nc3cc(Cl)c(Cl)cc3Nc3cscc32)CC1 | 25 | 400 | Activity (Rattus norvegicus [17]): 4; Activity (Rattus norvegicus [13]): 1
CN1CCN(C2=Nc3ccccc3Nc3cscc32)CC1 | 25 | 150 | LD50 (Mus musculus [18]): 150 mg/kg; Activity (Rattus norvegicus [19]): 4; Activity (Rattus norvegicus [6]): 1
CN1CCN(C2=Nc3cc(Cl)ccc3Nc3cscc32)CC1 | 3 | 75 | Activity (Rattus norvegicus [20]): 3; Activity (Rattus norvegicus [13]): 1
CN1CCN(C2=Nc3cc(Cl)ccc3Nc3ccsc32)CC1 | 6.25 | 50 | Activity (Rattus norvegicus [21]): 3; Activity (Rattus norvegicus [13]): 2

SMILES | EDmin (Mus musculus [1]) [mg/kg] | LD50 [2] [mg/kg] | other results
Fc1ccc2c(c1)N=C(N1CCNCC1)c1sccc1N2 | 50 | 400 | Activity (Rattus norvegicus [11]): 2; Activity (Rattus norvegicus [4]): 1
CN1CCN(c2cccc3c2N=C2SC=CC2N=C3)CC1 (configuration not stated) | >50 | > 50 | –
OCCN1CCN(CC/C=C2/c3ccccc3Sc3ccc(C(F)(F)F)cc32)CC1 [Z-FLUPENTIXOL] | 3 | – | Activity (Rattus norvegicus [22]): 2; Activity (Rattus norvegicus [23]): 4
Fc1ccc2c(c1)N=C(N1CCNCC1)c1cscc1N2 | 100 | 600 | Activity (Rattus norvegicus [3]): 0; Activity (Rattus norvegicus [4]): 0
CN1CCN(C2=Nc3cc(C(F)(F)F)ccc3Nc3cscc32)CC1 | 50 | > 200 | Activity (Rattus norvegicus [24]): 3
Cc1scc2c1C(N1CCN(C)CC1)=Nc1ccccc1N2 | 50 | > 400 | Activity (Rattus norvegicus [25]): 0
OCCCN1CCN(C2=Nc3ccccc3Nc3cscc32)CC1 | >400 | > 400 | Activity (Rattus norvegicus [9]): 1
c1ccc(CN2CCN(C3=Nc4ccccc4Nc4cscc43)CC2)cc1 | 800 | 800 | Activity (Rattus norvegicus [3]): 0
c1ccc2c(c1)N=C(N1CCNCC1)c1sccc1N2 | 50 | 400 | Activity (Rattus norvegicus [9]): 1; Activity (Rattus norvegicus [26]): 0
Fc1ccc2c(c1)N=C(N1CCN(Cc3ccccc3)CC1)c1sccc1N2 | 100 | > 400 | Activity (Rattus norvegicus [3]): 0
O=CN1CCN(C2=Nc3ccccc3N(C=O)c3cscc32)CC1 | 200 | 400 | Activity (Rattus norvegicus [3]): 0
CN1CCN(C2=NC3=CSCC3=Nc3ccccc32)CC1 | 50 | 50 | Activity (Rattus norvegicus [27]): 0
CN1CCN(C2=Nc3cc(Cl)ccc3Nc3ccccc32)CC1 [CLOZAPINE] | 50 | – | Activity (Rattus norvegicus [7]): 3; Activity (Rattus norvegicus [28]): 2
Cc1scc2c1Nc1ccccc1N=C2N1CCN(C)CC1 | >100 | 200 | Activity (Rattus norvegicus [3]): 0; Activity (Rattus norvegicus [29]): 0
OCCCN1CCN(C2=Nc3cc(F)ccc3Nc3ccsc32)CC1 | 200 | > 400 | Activity (Rattus norvegicus [30]): 0; Activity (Rattus norvegicus [4]): 0
O=C(CCCN1CCC(O)(c2ccc(Cl)cc2)CC1)c1ccc(F)cc1 [HALOPERIDOL] | 3 | > 100 | Activity (Rattus norvegicus [31]): 3; Activity (Rattus norvegicus [13]): 3
OCCN1CCN(C2=Nc3cc(F)ccc3Nc3ccsc32)CC1 | 25 | > 400 | Activity (Rattus norvegicus [11]): 2; Activity (Rattus norvegicus [4]): 0
CN1CCN(C2=Nc3ccc(C(F)(F)F)cc3Nc3cscc32)CC1 | 100 | 600 | Activity (Rattus norvegicus [3]): 0; Activity (Rattus norvegicus [4]): 0
